TDP2 absorb = TDP2 (human) inhibition, absorbance primary screen | recombinant TDP2, T5PNP hydrolysis, p-nitrophenol absorbance 415 nm | inhibition, % at 12.8 µM | 0.34% of 370,000 active | AID 720702;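 active = inhibition above the mean of all tested compounds plus 3 SD, set per campaign, cut at about 25% in these data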;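 also: 0% = DMSO with enzyme and 100% = buffer with substrate but no TDP2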
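System – recombinant human TDP2 · Amount – 120 nM TDP2 per well · Buffer or medium – Mg2+-containing Tris-HCl buffer, pH 7.5 · Reagent – T5PNP substrate, 5 mM · Dosing – 12.8 µM single point, 1% DMSO · Incubation – 2 h at 37 °C · Measured by – epi absorbance · Read-out basis – percent inhibition · Benchmarks – high control without enzyme, low control DMSO plus TDP2 · Repeats – singlicate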
PAD4 inh = PAD4 (human) enzyme inhibition; 0.41% of 330,000 active; Q9UM07; inhibition, % at 6.36 µM; AID 485272; recombinant PAD4, RCA probe fluorescence polarization;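 active = percent inhibition above a cutoff equal to the mean of all tested compounds plus 3 SD, cut at about 15% in these data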;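 also: 0% = PAD4 with RCA probe and DMSO and 100% = probe without PAD4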
GSTO1 counter = GSTO1 inhibition, counter-screen for RBBP9 inhibitors | P78417 | recombinant GSTO1, activity-based probe fluorescence polarization | inhibition, % at 5.96 µM | 1.1% of 300,000 active | AID 1974;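 active = inhibition above the campaign mean inhibition plus 3 SD, cut at about 35% in these data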;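 also: 0% = GSTO1-1 with DMSO and 100% = wells lacking GSTO1-1 enzyme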
Target sequence (P78417 whole entry, looked up): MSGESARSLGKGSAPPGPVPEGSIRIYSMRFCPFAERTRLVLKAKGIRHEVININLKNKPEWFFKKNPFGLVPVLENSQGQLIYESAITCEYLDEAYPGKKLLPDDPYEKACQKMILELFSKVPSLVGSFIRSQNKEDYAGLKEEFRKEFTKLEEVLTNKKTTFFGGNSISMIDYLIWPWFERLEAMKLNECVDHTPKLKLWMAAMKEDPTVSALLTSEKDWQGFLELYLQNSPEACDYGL
PRMT1 inh = blocks human protein arginine methyltransferase 1 | Q99873 | AID 652257 | recombinant PRMT1, activity-based probe fluorescence polarization | 1.3% of 370,000 active | inhibition, % at 2.79 µM;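 active = inhibition above about 21% made by adding two undisclosed values, limit read from the data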
Fh CTSL1 inh = blocks F. hepatica cathepsin L1 in PFM18AAP counter-screen; recombinant F. hepatica cathepsin L1, Z-Leu-Arg-MCA fluorescence; inhibition, % at 5.96 µM; 0.49% of 300,000 active; AID 1906;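 active = inhibition above the mean of all tested compounds plus 3 SD, set per screening campaign, cut at about 17% in these data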;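 also: 0% = plate median of test compound wells and 100% = 1 µM Z-Phe-Ala-diazomethylketone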
PRMT1 confirm = confirmation of human PRMT1 inhibitors. 42% of 3,300 active. recombinant His-PRMT1, activity-based probe fluorescence polarization. inhibition, % at 2.79 µM. shares compounds with PRMT1 inh;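 active = mean inhibition across replicates above the hit cutoff derived for the earlier primary screen, cut at about 22% in these data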
Starred values were filed as active, the others as inactive; nt = no result given. A selection: hits, their analogues and other compounds. The true share with any hit is near 2.5%.

SMILES	TDP2 absorb	PAD4 inh	GSTO1 counter	PRMT1 inh	Fh CTSL1 inh	PRMT1 confirm
CC(C)(C)c1cc(C(=S)N2CCN(CCO)CC2)cc(C(C)(C)C)c1O	-6	0	2	27*	6	19
CCN(c1ccccc1)S(=O)(=O)c1ccc(C(=O)Nc2ccncc2)cc1	-15	-2	5	-7	-10	nt
COc1ccccc1NC(=O)O[C@@H]1CC[C@@]23CCCN2C(=O)CCC[C@H]3C1	9	nt	nt	3	nt	nt
COC(=O)[C@]12C[C@H](CC(=O)NCCCCc3ccccc3)C(=O)N(Cc3ccco3)C1=C[C@H](C1CCCC1)O[C@@H]2C	4	nt	nt	4	nt	nt
S=c1[nH]c2cc(Cl)ccc2s1	3	6	-2	47*	-9	7
COc1ccc2[nH]c(=O)c(C(c3nnnn3C3CCCCC3)N3CCN(C)CC3)cc2c1 (centres undefined)	-8	-1	4	1	2	nt
O=[N+]([O-])c1cc(Cl)cc(/C=N/Nc2nc3ccccc3s2)c1O	0	-4	14	2	1	nt
CCC[C@H](/C=C/C(=O)OC(C)(C)C)Sc1ccc(OC)cc1	3	nt	nt	4	nt	nt
c1ccc(-c2cc3c(N4CCCCC4)ncnc3s2)cc1	1	-3	5	0	0	nt
C[C@@H]1C(=O)N2N=Cc3cc4ccccc4cc3[C@H]2N2N=Cc3cc4ccccc4cc3[C@@H]12	12	nt	nt	-2	nt	nt
O=C(CN1C(=O)c2ccccc2S1(=O)=O)c1ccc(O)c(O)c1	1	1	17	4	0	nt
O=C1CC(SC(=S)C2CCCC2=O)C(=O)N1 (centres undefined)	15	nt	nt	64*	nt	82*
COc1ccccc1NC(=O)CSC1CC(=O)N(c2ccc3c(c2)OCO3)C1=O (centres undefined)	9	5	12	44*	5	35*
COc1ccc(N2C(=O)c3cccc4c(N(C)CCO)ccc(c34)C2=O)cc1	-4	nt	nt	29*	nt	24*
Cn1cc(P(=O)(N2CCOCC2)N2CCOCC2)cc1P(=S)(N1CCOCC1)N1CCOCC1	5	0	6	30*	2	40*
NC(=O)c1ccc(NC(=O)COC(=O)/C=C/c2ccc(Br)o2)cc1	-1	-2	nt	36*	nt	5
CNc1ccccc1/C(O)=C(\C#N)C(=O)NCc1cccc2ccccc12	-4	nt	nt	3	nt	nt
CCN1CCN(Cc2c(O)ccc3c2O/C(=C\c2ccccc2)C3=O)CC1	-10	0	4	14	3	nt
Nc1c(C(=O)C2CC2)sc2nc(-c3cccs3)cc(C(F)(F)F)c12	-12	-4	-3	32*	-1	-1
CCCCNC(=O)C[C@H]1C[C@@]2(C(=O)OC)C(=C[C@H](C(C)C)O[C@@H]2C2CC2)N(Cc2ccc(Cl)cc2Cl)C1=O	-8	nt	nt	1	nt	nt
COc1ccc(S(=O)(=O)N2CN(Cc3ccco3)c3nc4ccccc4nc32)cc1	-6	-1	1	9	-1	nt
COc1ccc(CCNC(=O)Nc2ccc3c(c2)[C@]2(CC(=O)N(CC(C)C)C2c2ccccc2)C(=O)N3C)cc1OC (some centres undefined)	-5	nt	nt	-5	nt	nt
Cc1nc(Cl)c2c(n1)NC1=C(O2)C(=O)CCC1	10	10	10	36*	13	48*
O=C(NCc1ccccc1Cl)C1CCCN(c2nc3ccccc3o2)C1 (centres undefined)	-4	nt	nt	13	nt	nt
C[C@@H]1CN(c2ccc(N3CCN(C(=O)OC(C)(C)C)C[C@H]3C)cc2C#N)CCN1Cc1ccccc1	-17	nt	nt	10	nt	nt
SMILES	TDP2 absorb	PAD4 inh	GSTO1 counter	PRMT1 inh	Fh CTSL1 inh	PRMT1 confirm
O=C(CN(CCc1ccccc1)S(=O)(=O)c1ccc(F)cc1)N1CCOCC1	-2	nt	nt	2	nt	nt
c1ccc(-c2ccc(C3=Nn4c(nnc4-c4ccccn4)SC3)cc2)cc1	5	nt	nt	5	nt	nt
Cc1ccc(C)c(NC(=O)CSc2sc3c(O)cc(=O)[nH]c3c2C#N)c1	5	-1	12	55*	9	7
Cc1cc(C)cc(C(=O)OCCCN(C)C2CN(Cc3cn(Cc4ccccc4C(F)(F)F)nn3)S(=O)(=O)C2)c1 (centres undefined)	-7	nt	nt	1	nt	nt
CCN(CC)C(=O)CC[C@@H]1CC[C@]2(CCCN(C(=O)c3ccno3)C2)O1	6	nt	nt	-1	nt	nt
O=C(Nc1ccccc1)c1nnsc1S(=O)c1ccc(Cl)cc1 (centres undefined)	1	5	-8	81*	0	88*
CCOc1ccc(N2C(=O)CC(N)C2=O)cc1 (centres undefined)	2	-2	-1	76*	2	51*
CSCCOC(=O)C1=C(C)Nc2ccc(C)cc2S1	-10	4	5	34*	0	17

Screens deposited in PubChem BioAssay by The Scripps Research Institute Molecular Screening Center.
